Data from ChEMBL document CHEMBL5705889, “Novel mutant-selective EGFR kinase inhibitors against EGFR T790M” (Nature, 2009).
pIC50, pKd: −log10 of the molar value. Calls of active or inactive are those of the source. The rule behind the calls is not given here.

Assays:
[1] = tested on: HCC827; test: cells; type: functional, cell-based; details: Homo sapiens, HCC827, 72 h
[2] = tested on: PC-9; test: cells; type: functional, cell-based; details: Homo sapiens, PC-9, 72 h
[3] = cells; type: functional, cell-based; details: Homo sapiens, Gefitinib-resistant PC9, 72 h
[4] = cells; type: functional, cell-based; details: Homo sapiens, HCC827 Gefitinib-resistant (GR) cell, 72 h
[5] = cells; type: functional, cell-based; details: Homo sapiens, NCI-H1781, 72 h
[6] = target: RAC-alpha serine/threonine-protein kinase (Homo sapiens) (UniProt P31749); test: Inhibition of AKT phosphorylation in human PC9 Gefitinib-resistant (GR) cells at 0.01 to 1 uM incubated for 16 hrs by immunoblot analysis; type: cell-based; details: PC9 Gefitinib-resistant (GR) cell, dose 0.01-1 µM
[7] = target: Mitogen-activated protein kinase; ERK1/ERK2 (Homo sapiens) (UniProt P27361+P28482); test: Inhibition of ERK1/2 phosphorylation in human PC9 Gefitinib-resistant (GR) cells at 0.01 to 1 uM incubated for 16 hrs by immunoblot analysis; type: cell-based; details: PC9 Gefitinib-resistant (GR) cell, dose 0.01-1 µM
[8] = target: RAC-alpha serine/threonine-protein kinase (Homo sapiens) (UniProt P31749); test: Inhibition of AKT phosphorylation in human NCI-H1975 cells at 0.01 to 1 uM incubated for 16 hrs by immunoblot analysis; type: cell-based; details: dose 0.01-1 µM
[9] = target: ALK tyrosine kinase receptor (Homo sapiens, UniProt Q9UM73); test: Binding affinity of ALK (unknown origin) assessed as dissociation constant
[10] = target: eIF-2-alpha kinase GCN2 (Homo sapiens, UniProt Q9P2K8); test: Binding affinity to GCN2 (unknown origin) assessed as dissociation constant
[11] = target: Cyclin-G-associated kinase (Homo sapiens, UniProt O14976); test: Binding affinity to GAK (unknown origin) assessed as dissociation constant
[12] = target: Tyrosine-protein kinase ITK/TSK (Homo sapiens, UniProt Q08881); test: Binding affinity to ITK (unknown origin) assessed as dissociation constant
[13] = target: Focal adhesion kinase 1 (Homo sapiens, UniProt Q05397); test: Binding affinity to FAK (unknown origin) assessed as dissociation constant
[14] = AUC(0 to t) in mouse at 1 mg/kg, iv administered as single dose; type: ADME, organism-based; details: in vivo
[15] = Tmax in mouse at 10 mg/kg, po administered as single dose; type: ADME, organism-based; details: in vivo
[16] = MRT in mouse at 10 mg/kg, po administered as single dose; type: ADME, organism-based; details: in vivo
[17] = Drug concentration in mouse plasma at 1 mg/kg, iv administered as single dose and measured after 0.08 hrs; type: ADME, organism-based
[18] = Drug concentration in mouse plasma at 1 mg/kg, iv administered as single dose and measured after 0.25 hrs; type: ADME, organism-based
[19] = Drug concentration in mouse plasma at 1 mg/kg, iv administered as single dose and measured after 1 hrs; type: ADME, organism-based
[20] = Drug concentration in mouse plasma at 1 mg/kg, iv administered as single dose and measured after 2 hrs; type: ADME, organism-based
[21] = Drug concentration in mouse plasma at 1 mg/kg, iv administered as single dose and measured after 4 hrs; type: ADME, organism-based
[22] = Drug concentration in mouse plasma at 1 mg/kg, iv administered as single dose and measured after 8 hrs; type: ADME, organism-based
[23] = Drug concentration in mouse plasma at 10 mg/kg, po administered as single dose and measured after 0.5 hrs; type: ADME, organism-based
[24] = Drug concentration in mouse plasma at 10 mg/kg, po administered as single dose and measured after 2 hrs; type: ADME, organism-based
[25] = Drug concentration in mouse plasma at 10 mg/kg, po administered as single dose and measured after 6 hrs; type: ADME, organism-based
[26] = Drug concentration in mouse plasma at 10 mg/kg, po administered as single dose and measured after 24 hrs; type: ADME, organism-based
[27] = tested on: Mus musculus; test: In vivo inhibition of EGFR phosphorylation in transgenic mouse harboring EGFR del E746_A750/T790M mutant at 2.5 to 25 mg/kg administered as two doses separated by 16 hours by immunoblot analysis; type: functional, organism-based; details: dose 2.5-25 mg/kg
In short: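 Transgenic mice gavaged with compound in 10% 1-methyl-2-pyrrolidinone:90% PEG-300 vehicle; phosphorylation assessed in tissue by immunoblotting per standard protocols.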

[28] = tested on: Mus musculus; test: In vivo inhibition of EGFR phosphorylation in transgenic mouse harboring EGFR L858R/T790M mutant at 2.5 to 25 mg/kg administered as two doses separated by 16 hours by immunoblot analysis; type: functional, organism-based; details: dose 2.5-25 mg/kg
[29] = tested on: Mus musculus; test: In vivo antitumor activity in transgenic mouse harboring EGFR delE746_A750/T790M mutant assessed as increase in TUNEL positive cells at 25 mg/kg administered via gavage for 2 weeks by immunohistochemical analysis; type: functional, organism-based
In short: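 Transgenic EGFR T790M mutant mice were given daily gavage at 25mg/kg in 10% 1-methyl-2-pyrrolidinone:90% PEG-300 vehicle, alongside vehicle-alone controls. Tumor tissue was immunostained by standard protocols, and TUNEL-positive and Ki67-positive cells were counted.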

[30] = tested on: Mus musculus; test: Invivo antitumor activity in transgenic mouse harboring EGFR del19/T790M mutant assessed as reduction in nodule remnants in tumor at 25 mg/kg administered via gavage for 2 weeks by H&E staining based analysis; type: functional, organism-based
In short: (§1)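 EGFR-TL (L858R/T790M) or exon19 deletion-T790M (TD) inducible bitransgenic mice dosed by oral gavage daily at 25 mg/kg; vehicle 10% 1-methyl-2-pyrrolidinone:90% PEG-300. Tumors followed by MRI; lung histology by standard protocols.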

[31] = tested on: Mus musculus; test: Invivo antitumor activity in transgenic mouse harboring EGFR del19/T790M mutant assessed as decrease in cellularity at 25 mg/kg administered via gavage for 2 weeks by H&E staining based analysis; type: functional, organism-based
In short: as §1

[32] = tested on: Mus musculus; test: Invivo antitumor activity in transgenic mouse harboring EGFR L858R/T790M mutant assessed as decrease in cellularity at 25 mg/kg administered via gavage for 2 weeks by H&E staining based analysis; type: functional, organism-based
In short: as §1

[33] = tested on: Mus musculus; test: Invivo antitumor activity in transgenic mouse harboring EGFR L858R/T790M mutant assessed as increase in fibrosis at 25 mg/kg administered via gavage for 2 weeks by H&E staining based analysis; type: functional, organism-based
In short: as §1

[34] = tested on: Mus musculus; test: Invivo antitumor activity in transgenic mouse harboring EGFR L858R/T790M mutant assessed as remodelling/scarring at 25 mg/kg administered via gavage for 2 weeks by H&E staining based analysis; type: functional, organism-based
In short: as §1

[35] = tested on: BaF3; test: Prevention of EGFR T790M mutant development in mouse BaF3 cells harboring L858R mutant assessed as reduction in resistant clones with T790M mutant at 0.001 to 1 uM; type: functional, cell-based; details: dose 0.001-1 µM
In short: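 Ba/F3 cells with EGFR L858R or delE746_A750 mutagenized with N-ethyl-N-nitrosourea, then expanded in 100 nM or 1 μM inhibitor; resistant clones isolated and characterized for EGFR T790M.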

[36] = target: Tyrosine-protein kinase Tec (Homo sapiens) (UniProt P42680); test: Inhibition of TEC (unknown origin)
Sequence of Tyrosine-protein kinase Tec (Homo sapiens) (P42680 whole entry, looked up): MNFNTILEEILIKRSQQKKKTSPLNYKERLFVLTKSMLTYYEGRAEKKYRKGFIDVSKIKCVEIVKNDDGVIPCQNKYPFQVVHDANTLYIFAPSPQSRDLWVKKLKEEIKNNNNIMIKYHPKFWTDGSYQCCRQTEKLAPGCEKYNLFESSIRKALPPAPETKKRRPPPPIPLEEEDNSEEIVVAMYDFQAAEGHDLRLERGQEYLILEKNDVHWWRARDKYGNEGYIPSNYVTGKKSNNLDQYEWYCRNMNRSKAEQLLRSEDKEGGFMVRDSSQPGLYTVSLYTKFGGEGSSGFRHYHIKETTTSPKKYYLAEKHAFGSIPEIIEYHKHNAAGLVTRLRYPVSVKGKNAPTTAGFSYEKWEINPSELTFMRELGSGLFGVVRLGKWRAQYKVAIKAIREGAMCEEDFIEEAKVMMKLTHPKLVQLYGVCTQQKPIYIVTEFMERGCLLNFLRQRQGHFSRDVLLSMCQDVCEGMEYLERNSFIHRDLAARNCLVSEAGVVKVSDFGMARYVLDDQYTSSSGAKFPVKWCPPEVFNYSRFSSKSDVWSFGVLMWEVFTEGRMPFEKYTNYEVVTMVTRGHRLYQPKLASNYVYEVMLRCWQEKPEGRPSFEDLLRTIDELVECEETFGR

Sequence of RAC-alpha serine/threonine-protein kinase (Homo sapiens) (P31749 whole entry): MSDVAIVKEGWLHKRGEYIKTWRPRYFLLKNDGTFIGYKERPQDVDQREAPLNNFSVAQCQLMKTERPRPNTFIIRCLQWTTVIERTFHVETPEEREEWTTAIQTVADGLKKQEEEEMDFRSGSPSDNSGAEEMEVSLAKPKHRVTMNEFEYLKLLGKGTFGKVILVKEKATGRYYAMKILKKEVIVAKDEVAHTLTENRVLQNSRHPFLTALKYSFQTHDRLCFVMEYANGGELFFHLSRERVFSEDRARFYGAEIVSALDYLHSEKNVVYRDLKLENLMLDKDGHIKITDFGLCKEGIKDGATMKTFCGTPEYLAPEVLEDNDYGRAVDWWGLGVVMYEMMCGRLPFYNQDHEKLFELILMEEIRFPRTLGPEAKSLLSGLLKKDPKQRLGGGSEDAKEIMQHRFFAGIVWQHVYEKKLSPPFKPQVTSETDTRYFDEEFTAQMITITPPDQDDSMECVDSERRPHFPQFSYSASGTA
Sequence of Focal adhesion kinase 1 (Q05397 whole entry): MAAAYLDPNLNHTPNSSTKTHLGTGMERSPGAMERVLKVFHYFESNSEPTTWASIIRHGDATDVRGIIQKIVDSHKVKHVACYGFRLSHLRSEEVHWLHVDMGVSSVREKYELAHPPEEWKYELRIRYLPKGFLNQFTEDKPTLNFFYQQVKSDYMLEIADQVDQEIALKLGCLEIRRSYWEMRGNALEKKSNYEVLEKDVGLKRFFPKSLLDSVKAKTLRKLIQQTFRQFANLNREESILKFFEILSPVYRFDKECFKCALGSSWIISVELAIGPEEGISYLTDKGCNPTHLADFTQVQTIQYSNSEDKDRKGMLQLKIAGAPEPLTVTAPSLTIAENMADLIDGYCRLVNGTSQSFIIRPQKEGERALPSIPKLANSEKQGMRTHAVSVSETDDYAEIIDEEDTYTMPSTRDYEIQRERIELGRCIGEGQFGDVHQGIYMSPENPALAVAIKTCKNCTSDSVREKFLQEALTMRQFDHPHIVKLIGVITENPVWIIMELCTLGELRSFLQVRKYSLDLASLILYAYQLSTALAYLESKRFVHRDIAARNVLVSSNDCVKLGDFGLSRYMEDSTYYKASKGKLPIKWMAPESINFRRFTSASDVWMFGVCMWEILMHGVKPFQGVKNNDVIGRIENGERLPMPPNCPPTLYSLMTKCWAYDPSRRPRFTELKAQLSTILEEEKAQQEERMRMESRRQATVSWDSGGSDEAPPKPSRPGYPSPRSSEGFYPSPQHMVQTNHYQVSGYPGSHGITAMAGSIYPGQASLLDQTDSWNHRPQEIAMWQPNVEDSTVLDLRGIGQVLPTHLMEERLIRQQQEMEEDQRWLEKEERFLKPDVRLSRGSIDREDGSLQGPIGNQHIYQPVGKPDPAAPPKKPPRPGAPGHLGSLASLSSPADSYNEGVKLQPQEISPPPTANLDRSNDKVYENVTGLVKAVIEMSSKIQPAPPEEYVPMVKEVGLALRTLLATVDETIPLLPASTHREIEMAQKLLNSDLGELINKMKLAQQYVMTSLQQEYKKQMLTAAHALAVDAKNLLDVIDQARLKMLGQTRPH
Sequence of Tyrosine-protein kinase ITK/TSK (Q08881 whole entry): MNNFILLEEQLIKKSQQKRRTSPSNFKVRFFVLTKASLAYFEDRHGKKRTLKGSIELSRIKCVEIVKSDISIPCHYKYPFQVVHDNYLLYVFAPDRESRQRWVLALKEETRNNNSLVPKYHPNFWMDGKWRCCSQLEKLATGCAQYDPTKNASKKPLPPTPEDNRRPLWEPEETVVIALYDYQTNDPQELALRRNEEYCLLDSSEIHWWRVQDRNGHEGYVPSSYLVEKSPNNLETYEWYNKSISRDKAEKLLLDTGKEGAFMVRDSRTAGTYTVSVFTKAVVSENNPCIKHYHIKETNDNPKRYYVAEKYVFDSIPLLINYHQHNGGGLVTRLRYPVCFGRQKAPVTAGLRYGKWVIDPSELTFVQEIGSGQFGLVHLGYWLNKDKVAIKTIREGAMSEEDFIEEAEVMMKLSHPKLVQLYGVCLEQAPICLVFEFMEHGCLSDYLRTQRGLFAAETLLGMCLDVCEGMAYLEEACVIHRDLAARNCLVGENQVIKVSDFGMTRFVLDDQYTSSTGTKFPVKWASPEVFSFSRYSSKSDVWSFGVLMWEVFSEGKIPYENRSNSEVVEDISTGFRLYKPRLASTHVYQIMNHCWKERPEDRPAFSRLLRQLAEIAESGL
Sequence of Cyclin-G-associated kinase (O14976 whole entry): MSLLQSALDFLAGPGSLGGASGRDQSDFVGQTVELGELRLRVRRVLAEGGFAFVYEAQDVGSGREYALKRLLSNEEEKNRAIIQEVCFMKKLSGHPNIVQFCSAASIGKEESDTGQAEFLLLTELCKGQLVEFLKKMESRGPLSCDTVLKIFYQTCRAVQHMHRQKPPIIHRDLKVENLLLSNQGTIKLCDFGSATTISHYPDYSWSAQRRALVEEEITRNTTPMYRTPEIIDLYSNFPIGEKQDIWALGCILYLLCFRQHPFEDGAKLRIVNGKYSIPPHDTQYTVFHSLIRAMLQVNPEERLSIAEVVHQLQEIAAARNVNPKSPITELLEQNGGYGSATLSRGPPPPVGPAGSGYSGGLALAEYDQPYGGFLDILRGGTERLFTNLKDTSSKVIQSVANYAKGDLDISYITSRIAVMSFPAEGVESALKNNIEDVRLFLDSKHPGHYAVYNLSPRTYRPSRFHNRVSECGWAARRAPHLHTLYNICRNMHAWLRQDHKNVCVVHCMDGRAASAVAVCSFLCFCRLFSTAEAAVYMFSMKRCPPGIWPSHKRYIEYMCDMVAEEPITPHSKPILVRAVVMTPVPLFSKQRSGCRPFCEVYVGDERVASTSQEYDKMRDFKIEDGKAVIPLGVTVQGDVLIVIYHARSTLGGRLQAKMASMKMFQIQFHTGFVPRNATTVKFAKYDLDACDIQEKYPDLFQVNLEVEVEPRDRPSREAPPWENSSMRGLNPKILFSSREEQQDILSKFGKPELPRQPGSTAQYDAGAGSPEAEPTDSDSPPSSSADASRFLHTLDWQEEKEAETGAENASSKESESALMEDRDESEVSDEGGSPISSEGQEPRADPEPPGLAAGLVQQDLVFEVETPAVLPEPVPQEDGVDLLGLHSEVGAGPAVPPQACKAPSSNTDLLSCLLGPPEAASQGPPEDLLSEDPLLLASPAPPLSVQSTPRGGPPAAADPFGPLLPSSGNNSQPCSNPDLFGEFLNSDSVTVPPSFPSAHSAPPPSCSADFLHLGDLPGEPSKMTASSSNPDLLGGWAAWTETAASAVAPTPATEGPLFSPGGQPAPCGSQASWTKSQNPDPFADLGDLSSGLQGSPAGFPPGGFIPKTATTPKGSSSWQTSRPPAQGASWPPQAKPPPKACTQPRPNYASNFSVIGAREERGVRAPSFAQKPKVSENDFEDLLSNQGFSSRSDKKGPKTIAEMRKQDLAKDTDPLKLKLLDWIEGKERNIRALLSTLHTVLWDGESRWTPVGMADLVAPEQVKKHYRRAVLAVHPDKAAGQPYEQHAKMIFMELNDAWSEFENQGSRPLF
Sequence of Mitogen-activated protein kinase; ERK1/ERK2 (Homo sapiens) (P27361 whole entry, looked up): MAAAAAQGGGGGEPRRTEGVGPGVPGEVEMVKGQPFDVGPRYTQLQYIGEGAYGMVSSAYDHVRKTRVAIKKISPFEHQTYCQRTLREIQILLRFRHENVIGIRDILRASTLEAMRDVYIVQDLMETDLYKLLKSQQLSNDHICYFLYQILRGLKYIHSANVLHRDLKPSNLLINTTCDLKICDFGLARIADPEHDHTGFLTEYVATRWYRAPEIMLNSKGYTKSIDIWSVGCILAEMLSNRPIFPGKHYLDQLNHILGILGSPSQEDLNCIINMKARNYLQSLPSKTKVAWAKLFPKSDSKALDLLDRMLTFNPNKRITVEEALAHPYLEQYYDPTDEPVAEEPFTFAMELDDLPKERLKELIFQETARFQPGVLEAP
Sequence of Mitogen-activated protein kinase; ERK1/ERK2 (Homo sapiens) (P28482 whole entry, looked up): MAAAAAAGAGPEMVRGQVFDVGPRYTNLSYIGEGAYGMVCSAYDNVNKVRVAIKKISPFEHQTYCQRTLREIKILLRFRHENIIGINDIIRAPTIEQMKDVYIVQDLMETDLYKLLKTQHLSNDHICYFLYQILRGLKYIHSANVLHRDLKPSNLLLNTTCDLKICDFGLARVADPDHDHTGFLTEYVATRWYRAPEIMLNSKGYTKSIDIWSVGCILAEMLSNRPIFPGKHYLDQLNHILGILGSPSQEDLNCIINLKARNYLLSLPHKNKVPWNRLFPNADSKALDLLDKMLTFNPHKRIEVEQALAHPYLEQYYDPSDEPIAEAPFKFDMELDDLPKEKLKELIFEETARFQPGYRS

pIC50 [1]: 8.30
pIC50 [2]: 7.44
pIC50 [3]: 7.33
pIC50 [4]: < 5.48
pIC50 [5]: 5.82
inhibition [6]: Active
inhibition [7]: Active
inhibition [8]: Active
pKd [9]: 6.52
pKd [10]: 6.85
pKd [11]: 7.04
pKd [12]: 7.37
pKd [13]: 7.11
AUC(0-t) [14]: 956 ng·h/mL
Tmax [15]: 0.25 h
MRT [16]: 3.98 h
concentration at 0.08 h [17]: 1130 ng/mL
concentration at 0.25 h [18]: 627 ng/mL
concentration at 1 h [19]: 228 ng/mL
concentration at 2 h [20]: 80.4 ng/mL
concentration at 4 h [21]: 49.1 ng/mL
concentration at 8 h [22]: 8 ng/mL
concentration at 0.5 h [23]: 397 ng/mL
concentration at 2 h [24]: 422 ng/mL
concentration at 6 h [25]: 140 ng/mL
concentration at 24 h [26]: 0.82 ng/mL
inhibition [36]: Active
Compound: C=CC(=O)Nc1cccc(Oc2nc(Nc3ccc(N4CCN(C)CC4)cc3OC)ncc2Cl)c1
inhibition [27]: Active
inhibition [28]: Active
Activity [29]: Active
Activity [30]: Active
Activity [31]: Active
Activity [32]: Active
Activity [33]: Active
Activity [34]: Active
Activity [35]: Active
